# Measurements from different studies.
# Protocols differ between the studies behind these lines.
Compound,organism,assay,test system,setting,measurement,value
CC(C)[C@H](N)C(=O)OCCCCCn1cnc2nc(NCc3ccc(Cl)c(Cl)c3)[nH]c(=O)c21,Lacticaseibacillus casei,"microbial growth, agar dilution",,48 h,MIC,> 32 µg/mL
O=[N+]([O-])c1cc2cc3ccc4oc([N+](=O)[O-])cc4c3cc2o1,Mycolicibacterium smegmatis,"microbial growth, resazurin",MC^2155,,MIC90,4 µg/mL
Cn1cnc2nc(NCc3ccc(Cl)c(Cl)c3)[nH]c(=O)c21,Lacticaseibacillus casei,"microbial growth, agar dilution",,48 h,MIC,32 µg/mL
CCCCCOc1ccc(-c2cc(-c3ccc(C(=O)N[C@H]4C[C@@H](O)[C@@H](O)NC(=O)[C@@H]5[C@@H](O)[C@@H](C)CN5C(=O)[C@H]([C@H](O)CC(N)=O)NC(=O)[C@H]([C@H](O)[C@@H](O)c5ccc(O)c(OS(=O)(=O)O)c5)NC(=O)[C@@H]5C[C@@H](O)CN5C(=O)[C@H]([C@@H](C)O)NC4=O)cc3)no2)cc1,Candida tropicalis,biofilm formation,,16 µg/mL,inhibition,28%
CC(C)=CCC/C(C)=C/CNCCNC1C2CC3CC(C2)CC1C3 (centres unmarked),Mycolicibacterium smegmatis,microbial growth,,48 h,IC50,2400 nM
COc1ccc2c(ccc3oc([N+](=O)[O-])c(C)c32)c1,Mycolicibacterium smegmatis,"microbial growth, resazurin",MC^2155,,MIC90,> 32 µg/mL
Cc1c2ccncc2c(C)c2c1[nH]c1ccccc12,Mycolicibacterium smegmatis,"microbial killing, resazurin",,,MBC,87.1 µM
O=C1C2CC3CC(C2)CC1C3,Mycolicibacterium smegmatis,microbial growth,,48 h,IC50,> 500000 nM
